According to ChEMBL document CHEMBL1153784, “Synthesis, characterization, antiamoebic activity and toxicity of novel bisdioxazole derivatives” (Eur J Med Chem, 2009):

Tests used:
Entamoeba histolytica = assay: Antiamoebic activity against Entamoeba histolytica HM1:IMSS trophozoites after 72 hrs by microdilution method; assay type: functional, organism-based
Outline: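 Trophozoites grown in Diamond TYIS-33 medium in 96-well plates; amoebae detached by chilling on ice. Compounds from freshly prepared 1 mg/ml DMSO stocks, twofold serial dilutions, DMSO at most 0.016%. Plates gassed with nitrogen 10 min, incubated 37 °C 72 h, washed with 0.9% NaCl, stained, dye released with 0.1 N NaOH, OD 490 nm. IC50 by linear regression of % inhibition vs log dose. Triplicate wells, repeated thrice.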

[1] = Safety index, ratio of IC50 for rat H9c2 cells to IC50 for Entamoeba histolytica HM1:IMSS trophozoites; assay type: toxicity, cell-based; settings: read-out: Ratio IC50
[2] = Toxicity in rat H9c2 cells after 48 hrs by MTT assay; assay type: cell-based
Outline: (§1)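 Subconfluent H9c2 cardiac myoblasts exposed to increasing compound concentrations for 48 h at 37 °C in 5% CO2, with an untreated control. Cells washed in PBS, given 5 mg/ml MTT for 45 min at 37 °C. Crystals dissolved in acid isopropanol, absorbance read at 570 nm. Viability = absorbance of treated relative to untreated cells. Run in triplicate.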

[3] = Toxicity in rat H9c2 cells assessed as cell viability at 12.5 ug/ml after 48 hrs by MTT assay; assay type: cell-based; settings: read-out: Activity; outline: as §1

IC50 (Entamoeba histolytica) [µM] | SMILES | selectivity ratio [1] | IC50 at 48 h [2] [µM] | viability at 48 h, 12.5 ug/ml [3] [%]
2.78 | CCc1ccc(C2ON=C(c3ccc(C4=NOC(c5ccc(CC)cc5)O4)cc3)O2)cc1 (stereo not given) |  |  | 
6.1 | Clc1ccc(C2ON=C(c3ccc(C4=NOC(c5ccc(Cl)c(Cl)c5)O4)cc3)O2)cc1Cl (stereo not given) |  |  | 
1.05 | Cc1ccc(C2ON=C(c3ccc(C4=NOC(c5ccc(C)cc5)O4)cc3)O2)cc1 (stereo not given) | 46.7 | 49 | 82
1.41 | Clc1cccc(C2ON=C(c3ccc(C4=NOC(c5cccc(Cl)c5)O4)cc3)O2)c1 (stereo not given) | 5.67 | 8 | 83.5
5.73 | O/N=C/c1ccc(/C=N/O)cc1 |  |  | 
4.65 | CC(C)c1ccc(C2ON=C(c3ccc(C4=NOC(c5ccc(C(C)C)cc5)O4)cc3)O2)cc1 (stereo not given) |  |  | 
1.01 | COc1ccc(C2ON=C(c3ccc(C4=NOC(c5ccc(OC)cc5)O4)cc3)O2)cc1 (stereo not given) | > 16.8 | > 17 | 89
4.21 | Clc1ccc(C2ON=C(c3ccc(C4=NOC(c5ccc(Cl)cc5)O4)cc3)O2)cc1 (stereo not given) |  |  | 
 | Cc1ncc([N+](=O)[O-])n1CCO [METRONIDAZOLE] | > 64.4 | > 116 | 
4.38 | COc1ccc(C2ON=C(c3ccc(C4=NOC(c5ccc(OC)c(OC)c5)O4)cc3)O2)cc1OC (stereo not given) |  |  | 
3.96 | c1ccc(C2ON=C(c3ccc(C4=NOC(c5ccccc5)O4)cc3)O2)cc1 (stereo not given) |  |  | 
1.22 | Clc1ccccc1C1ON=C(c2ccc(C3=NOC(c4ccccc4Cl)O3)cc2)O1 (stereo not given) | 27.9 | 34 | 96.2
